Assay results taken from ChEMBL document CHEMBL4371012, “Development of Macrocyclic Peptides Containing Epoxyketone with Oral Availability as Proteasome Inhibitors” (J Med Chem, 2018).
Activity calls are given as the source filed them. No cut-off for these calls is given here.

Tests used:
[1] = AUC (0 to t) in ICR mouse at 30 mg/kg, po via gavage after 1 hr by LC-MS/MS analysis; format: ADME, organism-based; design: time < 1 hr, dose 30 mg/kg, route oral; details: in vivo
MM1.S = experiment: Antiproliferative activity against human MM1S cells after 72 hrs by MTS assay; format: functional, cell-based
[2] = Cmax in ICR mouse at 30 mg/kg, po via gavage by LC-MS/MS analysis; format: ADME, organism-based; design: dose 30 mg/kg, route oral; details: in vivo
[3] = molecular target: T1, Proteasome Macropain subunit MB1 (Homo sapiens, UniProt P28074); experiment: Inhibition of human 20S proteasome chymotrypsin-like activity using Suc-Leu-Leu-Val-Tyr-AMC as substrate pretreated for 15 mins followed by substrate addition by fluorescence assay
T1 sequence (P28074 whole entry): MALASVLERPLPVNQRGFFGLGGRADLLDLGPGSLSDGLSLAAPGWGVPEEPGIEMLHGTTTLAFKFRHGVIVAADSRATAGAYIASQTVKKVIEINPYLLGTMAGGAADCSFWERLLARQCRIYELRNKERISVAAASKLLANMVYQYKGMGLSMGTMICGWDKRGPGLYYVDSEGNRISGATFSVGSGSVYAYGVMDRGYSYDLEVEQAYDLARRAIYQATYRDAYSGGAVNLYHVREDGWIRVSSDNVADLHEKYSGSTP

Mus musculus = experiment: In vivo inhibition of 20S proteasome chymotrypsin-like activity in Balb/c mouse blood at 30 mg/kg, po measured at 2 to 24 hrs post dose using LLVY-AMC as substrate by fluorescence assay; format: functional, organism-based
Procedure, shortened: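 BALB/c mice dosed orally in 0.5% CMC-Na vehicle. Blood was sampled at 2 and 24 h after dosing for proteasome chymotrypsin-like activity.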

[4] = Tmax in ICR mouse at 30 mg/kg, po via gavage by LC-MS/MS analysis; format: ADME, organism-based; details: in vivo
RPMI-8226 = experiment: Antiproliferative activity against human RPMI8226 cells after 72 hrs by MTS assay; format: functional, cell-based; details: RPMI-8226, 72 h
[5] = Metabolic stability in mouse liver microsomes assessed as parent compound remaining at 100 uM after 30 mins by LC-MS/MS analysis; format: ADME, Microsome; details: read-out: Stability
Procedure, shortened: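 After the microsomal incubation, the clear supernatant was analysed by ESI LC-MS. The read-out was the relative peak area of each parent compound.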

MV4-11 = experiment: Antiproliferative activity against human MV4-11 cells after 72 hrs by MTS assay; format: functional, cell-based; details: MV4-11, 72 h

SMILES: COC[C@@H]1NC(=O)c2nccn2CCCCCCOC[C@@H](C(=O)N[C@@H](Cc2ccccc2)C(=O)[C@@]2(C)CO2)NC1=O
- AUC(0-t) at 1 h [1]: 58 ng·h/mL
- IC50 (MM1.S): 1 nM
- Cmax [2]: 92 ng/mL
- IC50 [3]: 14 nM
- inhibition (Mus musculus): Active
- Tmax [4]: 13.2 min
- IC50 (RPMI-8226): 3 nM
- remaining at 0.5 h, 100 µM [5]: 92%
- IC50 (MV4-11): 3 nM
